In publication PMC7035113 (Nature, 2020):
Square brackets hold non-standard residues; d marks the D form. Ends that are not written are not given here. Peptide text beside a SMILES is read from it. pT = C[C@@H](OP(=O)(O)O)[C@H](N)C(=O)O

Target: T1, SA2-SCC1 (Homo sapiens, UniProt O60216+Q8N3U4)
T1 sequence (Q8N3U4 80-1060): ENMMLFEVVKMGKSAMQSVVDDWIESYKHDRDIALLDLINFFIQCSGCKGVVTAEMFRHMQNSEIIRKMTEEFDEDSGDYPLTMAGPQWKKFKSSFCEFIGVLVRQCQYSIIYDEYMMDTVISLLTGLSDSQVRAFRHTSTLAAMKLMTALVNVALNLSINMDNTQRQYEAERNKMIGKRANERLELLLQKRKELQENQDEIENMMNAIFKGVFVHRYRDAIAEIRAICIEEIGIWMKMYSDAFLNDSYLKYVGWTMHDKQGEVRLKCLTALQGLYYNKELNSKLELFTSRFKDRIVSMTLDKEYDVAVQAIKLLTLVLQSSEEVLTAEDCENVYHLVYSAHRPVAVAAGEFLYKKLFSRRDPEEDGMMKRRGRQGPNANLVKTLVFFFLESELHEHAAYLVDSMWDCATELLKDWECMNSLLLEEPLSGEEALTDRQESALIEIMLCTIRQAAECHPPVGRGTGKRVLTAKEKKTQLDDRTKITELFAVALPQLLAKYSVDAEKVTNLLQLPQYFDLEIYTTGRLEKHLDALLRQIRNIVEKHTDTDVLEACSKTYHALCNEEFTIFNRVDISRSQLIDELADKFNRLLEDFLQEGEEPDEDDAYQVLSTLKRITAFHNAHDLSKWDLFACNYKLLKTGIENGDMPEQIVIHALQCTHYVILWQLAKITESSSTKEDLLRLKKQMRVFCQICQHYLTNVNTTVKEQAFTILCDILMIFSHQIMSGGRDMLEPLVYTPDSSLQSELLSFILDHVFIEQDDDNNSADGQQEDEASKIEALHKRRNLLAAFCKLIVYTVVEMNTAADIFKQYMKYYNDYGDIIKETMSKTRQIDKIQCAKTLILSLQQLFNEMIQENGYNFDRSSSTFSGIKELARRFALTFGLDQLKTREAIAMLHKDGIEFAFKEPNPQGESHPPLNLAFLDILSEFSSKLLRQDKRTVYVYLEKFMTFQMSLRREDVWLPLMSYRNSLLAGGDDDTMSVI
T1 sequence (O60216 281-420): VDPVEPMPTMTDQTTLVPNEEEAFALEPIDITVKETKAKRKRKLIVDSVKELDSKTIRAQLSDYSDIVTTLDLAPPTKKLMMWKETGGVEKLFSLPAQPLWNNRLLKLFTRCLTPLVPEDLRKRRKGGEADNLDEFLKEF
Experiment: Isothermal titration calorimetry
Details: ITC, 25°C, one site binding model
In short: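 Recombinant SA2-SCC1 from E. coli BL21(DE3), purified by Co2+ IMAC, MonoQ and Superdex 200. Protein and peptides were dialysed overnight at 4°C against 20 mM Tris pH 7.7, 150 mM NaCl, 0.5 mM TCEP. 50 μM SA2-SCC1 was placed in the cell and titrated with 500 μM peptide in 16 injections. Data were fitted to a one-site model; titrations were repeated three times.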

N (binding stoichiometry)	TΔS [kcal/mol]	ΔG [kcal/mol]	ΔH [kcal/mol]	Compound
0.83	-4.02	-6.64	-10.67	SNDAYNFNLEE [Shugoshin 331-341]
0.62	-0.54	-6.11	-6.66	DVKLEFFGFEDHETGGDEGGSGSSNYKIKYFGFDDLSESED [Wapl 423-463]
0.89	-12.30	-7.69	-20.00	CC(C)C[C@H](NC(=O)[C@H](CC(N)=O)NC(=O)[C@H](Cc1ccccc1)NC(=O)[C@H](CC(N)=O)NC(=O)[C@H](Cc1ccc(O)cc1)NC(=O)[C@H](C)NC(=O)[C@H](CC(=O)O)NC(=O)[C@H](CC(N)=O)NC(=O)[C@@H](N)CO)C(=O)N[C@@H](CCC(=O)O)C(=O)N[C@@H](CCC(=O)O)C(=O)NCC(=O)N[C@H](C(=O)N[C@@H](Cc1c[nH]cn1)C(=O)N[C@@H](CC(C)C)C(=O)N[C@H](C(=O)N1CCC[C@H]1C(=O)N[C@@H](Cc1ccccc1)C(=O)N[C@@H](CCCNC(=N)N)C(=O)O)[C@@H](C)OP(=O)(O)O)C(C)C [Shugoshin 331-349 (pT346), reference compound] (H-SNDAYNFNLEEGVHL[pT]PFR-OH; N-terminus and C-terminus assumed)
1.00	-1.20	-5.60	-6.81	NYKIKYFGFDDLSESE [Wapl 447-462]
